Laboratory results reported in ChEMBL document CHEMBL1155539, “Discovery of 4-[1-[([1-[4-(trifluoromethyl)benzyl]-1H-indol-7-yl]carbonyl)amino]cyclopropyl]benzoic acid (MF-766), a highly potent and selective EP4 antagonist for treating inflammatory pain” (Bioorg Med Chem Lett, 2010).

What was measured:
[1] = system: Rattus norvegicus; assay: Antiinflammatory activity in rat assessed as inhibition of complete Freund's adjuvant-induced primary paw swelling at 0.001 to 1 mg/kg administered daily once 9 days after adjuvant challenge measured on day 18; format: functional; parameters: scale not given: the % may be the effect or the level left; conditions: dose mg/kg 0.001-1
In short: (§1)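 Rat adjuvant-induced arthritis model with daily dosing in mg/kg/day. Dose groups were 0, 0.001, 0.01, 0.1 and 1 mg/kg, plus a non-AIA control group. Primary and secondary paw swelling were scored as % inhibition relative to vehicle-treated arthritic rats, and ED50 was estimated from the dose–response.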

[2] = Elimination half life in Sprague-Dawley rat at 5 mg/kg, iv and 20 mg/kg, po; format: ADME, organism-based; conditions: in vivo, read-out: beta t1/2 (converted)
In short: (§2)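 Sprague-Dawley rats dosed iv at 5 mg/kg and po at 20 mg/kg. The iv group was n = 2 males given the free acid in 60% PEG 200 at 1 mL/kg. PK parameters were derived from plasma levels.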

[3] = target: Prostaglandin F2-alpha receptor (Homo sapiens, UniProt P43088); assay: Displacement of [3H]PGF2alpha from human prostanoid FP receptor expressed in HEK293-EBNA cells after 60 mins by scintillation counting; format: cell-based
Prostaglandin F2-alpha receptor, sequence (P43088 whole entry): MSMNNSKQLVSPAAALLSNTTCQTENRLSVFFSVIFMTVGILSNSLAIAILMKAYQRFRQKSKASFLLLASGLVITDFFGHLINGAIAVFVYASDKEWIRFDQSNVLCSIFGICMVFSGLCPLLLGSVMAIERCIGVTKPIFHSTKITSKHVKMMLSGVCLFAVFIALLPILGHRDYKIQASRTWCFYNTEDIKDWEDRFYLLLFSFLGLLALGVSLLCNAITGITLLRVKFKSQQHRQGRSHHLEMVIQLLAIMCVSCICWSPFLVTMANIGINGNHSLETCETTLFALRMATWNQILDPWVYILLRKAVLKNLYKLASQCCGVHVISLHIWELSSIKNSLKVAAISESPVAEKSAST

[4] = target: T1, Prostaglandin E2 receptor EP4 subtype (Homo sapiens, UniProt P35408); assay: Antagonist activity at human prostanoid EP4 receptor expressed in HEK293 cells assessed as inhibition of PGE2-induced cAMP accumulation by scintillation proximity assay in presence of 10% human serum; format: functional, cell-based
T1 sequence (P35408 whole entry): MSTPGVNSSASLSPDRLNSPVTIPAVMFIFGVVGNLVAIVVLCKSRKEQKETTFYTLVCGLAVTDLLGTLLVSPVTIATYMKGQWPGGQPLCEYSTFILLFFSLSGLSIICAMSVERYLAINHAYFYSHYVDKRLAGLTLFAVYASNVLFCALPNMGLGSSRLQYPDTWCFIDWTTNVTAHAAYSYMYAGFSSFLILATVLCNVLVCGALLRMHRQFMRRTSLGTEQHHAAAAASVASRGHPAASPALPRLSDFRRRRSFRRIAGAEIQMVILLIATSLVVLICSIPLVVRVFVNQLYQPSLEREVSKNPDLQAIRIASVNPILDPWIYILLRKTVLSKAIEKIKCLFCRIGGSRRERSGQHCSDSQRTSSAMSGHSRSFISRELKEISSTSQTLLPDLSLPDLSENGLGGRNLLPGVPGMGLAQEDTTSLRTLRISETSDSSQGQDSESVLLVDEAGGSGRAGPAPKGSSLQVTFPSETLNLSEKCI

[5] = Drug level in complete Freund's adjuvant challenged rat administered daily once 9 days after adjuvant challenge measured on day 18 after 24 hrs post dose; format: ADME, organism-based; conditions: in vivo, read-out: Drug uptake
In short: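 In a separate rat AIA experiment with daily dosing, plasma drug levels were measured 2 h and 24 h after the final dose.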

[6] = target: T2, Prostaglandin E2 receptor EP1 subtype (Homo sapiens, UniProt P34995); assay: Displacement of [3H]PGE2 from human prostanoid EP1 receptor expressed in HEK293-EBNA cells after 60 mins by scintillation counting; format: cell-based
T2 sequence (P34995 whole entry): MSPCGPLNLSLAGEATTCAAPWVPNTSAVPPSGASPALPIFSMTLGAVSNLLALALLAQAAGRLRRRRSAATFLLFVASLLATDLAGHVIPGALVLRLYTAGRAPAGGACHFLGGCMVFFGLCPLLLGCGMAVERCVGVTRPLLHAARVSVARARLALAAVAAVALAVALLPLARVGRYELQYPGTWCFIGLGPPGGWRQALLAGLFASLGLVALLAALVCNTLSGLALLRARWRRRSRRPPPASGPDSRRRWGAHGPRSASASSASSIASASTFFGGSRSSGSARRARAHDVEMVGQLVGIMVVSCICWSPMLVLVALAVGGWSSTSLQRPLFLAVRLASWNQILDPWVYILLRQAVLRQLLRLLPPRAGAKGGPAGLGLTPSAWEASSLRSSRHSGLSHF

[7] = target: T3, Prostaglandin D2 receptor (Homo sapiens, UniProt Q13258); assay: Displacement of [3H]PGD2 from human Prostanoid DP1 receptor expressed in HEK293-EBNA cells after 60 mins by scintillation counting; format: cell-based
T3 sequence (Q13258 whole entry): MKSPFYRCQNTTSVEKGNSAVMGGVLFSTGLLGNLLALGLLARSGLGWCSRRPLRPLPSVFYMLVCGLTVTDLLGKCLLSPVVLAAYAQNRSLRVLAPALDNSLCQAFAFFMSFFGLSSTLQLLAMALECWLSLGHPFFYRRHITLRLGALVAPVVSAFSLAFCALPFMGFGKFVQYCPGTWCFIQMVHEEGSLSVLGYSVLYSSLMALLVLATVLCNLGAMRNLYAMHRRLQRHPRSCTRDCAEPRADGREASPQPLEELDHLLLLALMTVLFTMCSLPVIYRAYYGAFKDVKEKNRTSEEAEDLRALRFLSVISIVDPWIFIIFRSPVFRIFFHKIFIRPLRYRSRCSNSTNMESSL

[8] = target: Prostaglandin E2 receptor EP2 subtype (Homo sapiens, UniProt P43116); assay: Displacement of [3H]PGE2 from human prostanoid EP2 receptor expressed in HEK293-EBNA cells after 60 mins by scintillation counting; format: cell-based
Prostaglandin E2 receptor EP2 subtype, sequence (P43116 whole entry): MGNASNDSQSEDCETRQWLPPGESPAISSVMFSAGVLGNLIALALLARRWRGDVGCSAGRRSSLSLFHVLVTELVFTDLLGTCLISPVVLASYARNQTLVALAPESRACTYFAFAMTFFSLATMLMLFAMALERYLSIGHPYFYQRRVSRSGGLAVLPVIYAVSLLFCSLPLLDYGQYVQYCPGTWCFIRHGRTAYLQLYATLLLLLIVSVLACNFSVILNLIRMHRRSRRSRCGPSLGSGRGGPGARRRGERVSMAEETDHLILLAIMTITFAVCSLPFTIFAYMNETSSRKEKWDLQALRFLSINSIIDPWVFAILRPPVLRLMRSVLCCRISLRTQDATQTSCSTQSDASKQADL

[9] = system: Rattus norvegicus; assay: Antiinflammatory activity in rat assessed as inhibition of complete Freund's adjuvant-induced primary paw swelling administered daily once 9 days after adjuvant challenge measured on day 18; format: functional; in short: as §1
[10] = Metabolic stability in dog hepatocytes; format: ADME, cell-based, Canis lupus familiaris, Hepatocyte
[11] = system: Hepatocyte; assay: Oxidative metabolism in human hepatocytes assessed as protein covalent binding after 2 hrs; format: ADME, cell-based
In short: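 [3H]-labelled compound incubated with fresh rat or human hepatocytes for 2 h. Covalent protein binding was expressed as pmol-equiv/mg protein, and samples were checked for tritium loss by HPLC with radiometric detection.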

[12] = system: Canis familiaris; assay: Bioavailability in Beagle dog at 1 mg/kg, iv and 4 mg/kg, po; conditions: in vivo
[13] = Volume of distribution in Sprague-Dawley rat at 5 mg/kg, iv and 20 mg/kg, po; format: ADME, organism-based; conditions: in vivo; in short: as §2
[14] = target: T1, Prostaglandin E2 receptor EP4 subtype; assay: Antagonist activity at human prostanoid EP4 receptor expressed in HEK293 cells assessed as inhibition of PGE2-induced cAMP accumulation by scintillation proximity assay; format: functional, cell-based
In short: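 Read-out was inhibition of PGE2-induced cAMP accumulation at EP4. Values are means from at least two independent experiments.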

[15] = system: Rattus norvegicus; assay: Antiinflammatory activity in rat assessed as inhibition of complete Freund's adjuvant-induced secondary paw swelling at 0.001 to 1 mg/kg administered daily once 9 days after adjuvant challenge measured on day 18; format: functional; parameters: scale not given: the % may be the effect or the level left; conditions: dose mg/kg 0.001-1; in short: as §1
[16] = system: Rattus norvegicus; assay: Antiinflammatory activity in rat assessed as inhibition of complete Freund's adjuvant-induced paw swelling administered daily once 9 days after adjuvant challenge measured on day 18; format: functional; conditions: read-out: ED50; in short: as §1
[17] = target: T1, Prostaglandin E2 receptor EP4 subtype; assay: Displacement of [3H]PGE2 from human prostanoid EP4 receptor expressed in HEK293-EBNA cells after 60 mins by scintillation counting in presence of 10% human serum; format: cell-based
[18] = target: T4, Prostaglandin D2 receptor 2 (Homo sapiens, UniProt Q9Y5Y4); assay: Displacement of [3H]PGD2 from human Prostanoid DP2 receptor expressed in HEK293-EBNA cells after 60 mins by scintillation counting; format: cell-based
T4 sequence (Q9Y5Y4 whole entry): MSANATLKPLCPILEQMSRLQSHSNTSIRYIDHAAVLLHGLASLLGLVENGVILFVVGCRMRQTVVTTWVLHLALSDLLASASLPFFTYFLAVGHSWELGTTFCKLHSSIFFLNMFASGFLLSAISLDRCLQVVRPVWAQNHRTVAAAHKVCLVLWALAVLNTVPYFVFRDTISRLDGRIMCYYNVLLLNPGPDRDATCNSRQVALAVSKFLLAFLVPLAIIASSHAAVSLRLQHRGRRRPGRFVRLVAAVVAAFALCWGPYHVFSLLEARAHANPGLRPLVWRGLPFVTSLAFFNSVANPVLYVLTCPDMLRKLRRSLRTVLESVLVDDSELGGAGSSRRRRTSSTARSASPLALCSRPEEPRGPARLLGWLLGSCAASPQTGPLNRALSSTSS

[19] = system: Hepatocyte; assay: Metabolic stability in rat hepatocytes; format: ADME, cell-based
[20] = AUC (0 to 24 hrs) in Sprague-Dawley rat at 20 mg/kg, po; format: ADME, organism-based; parameters: time < 24 hr, dose 20 mg/kg, route oral; conditions: plasma; in short: as §2
[21] = target: Prostacyclin receptor (Homo sapiens, UniProt P43119); assay: Displacement of [3H]iloprost from human prostanoid IP receptor expressed in HEK293-EBNA cells after 60 mins by scintillation counting; format: cell-based
Prostacyclin receptor, sequence (P43119 whole entry): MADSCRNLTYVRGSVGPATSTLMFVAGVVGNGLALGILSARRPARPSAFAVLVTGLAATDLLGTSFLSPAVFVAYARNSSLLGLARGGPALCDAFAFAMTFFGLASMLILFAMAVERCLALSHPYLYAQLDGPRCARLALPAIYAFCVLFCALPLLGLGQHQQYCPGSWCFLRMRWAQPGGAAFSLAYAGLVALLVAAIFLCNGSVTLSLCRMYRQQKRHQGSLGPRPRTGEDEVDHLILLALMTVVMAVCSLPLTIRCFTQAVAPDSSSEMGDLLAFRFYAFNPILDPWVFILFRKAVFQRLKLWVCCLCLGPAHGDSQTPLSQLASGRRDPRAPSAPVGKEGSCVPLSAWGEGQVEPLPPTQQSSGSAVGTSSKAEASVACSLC

O=C(O)c1ccc(C2(NC(=O)c3cccc4ccn(Cc5ccc(C(F)(F)F)cc5)c34)CC2)cc1
Activity [1]: 70% | half-life [2]: 4.6 h | Ki [3]: 6.4 µM | IC50 [4]: 0.0018 µM | concentration at 24 h [5]: 3.1 nM | Ki [6]: 20 µM | Ki [7]: 1.65 µM | Ki [8]: 8 µM | ED100 [9]: 0.025 mg/kg/day | Stability [10]: Stable | Activity [11]: 50 pmolequiv/mg | F [12]: 74% | Vd [13]: 1 L/kg | IC50 [14]: 0.0013 µM | Activity [15]: 100% | ED50 [16]: 0.004 mg/kg/day | Ki [17]: 0.00034 µM | Ki [18]: > 21 µM | Stability [19]: Stable | AUC(0-t) at 24 h [20]: 150 µM·h | Ki [21]: > 22 µM
